Here are results for 12 molecules from ChEMBL document CHEMBL1275287, “Synthesis and molluscicidal evaluation of some new pyrazole, isoxazole, pyridine, pyrimidine, 1,4-thiazine and 1,3,4-thiadiazine derivatives incorporating benzofuran moiety” (Eur J Med Chem, 2010).

Activity calls are given as the source filed them. The rule behind the calls is not given here.

What all share (type): functional, organism-based
Assay [1] relates to Biomphalaria alexandrina. Nature of the assay: Molluscicidal activity against Biomphalaria alexandrina at 1 ppm after 24 hrs. A digest of the protocol:
(§1)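 Field-collected snails (about 7 mm shell diameter) held in the lab 10 days before testing and fed lettuce daily. Compound dissolved with two drops Tween 20 plus 2 mL DMSO, then suspended in untreated raw Nile/canal water in aerated glass jars. Three concentrations between 1 and 10 ppm; ten snails per jar, 24 h at 25 °C. Triplicate runs; mean killed snails recorded. Controls received water with Tween 20/DMSO only.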

In assay [2] the test system is Biomphalaria alexandrina. Nature of the assay: Molluscicidal activity against Biomphalaria alexandrina at 5 ppm after 24 hrs. A digest of the protocol:
as §1

Assay [3] relates to Biomphalaria alexandrina. Put plainly: Molluscicidal activity against Biomphalaria alexandrina at 10 ppm after 24 hrs. The method, boiled down: as §1

Turning to `C(=C1/Sc2ccccc2N=C1c1cc2ccccc2o1)/c1cn(-c2ccccc2)nc1-c1cc2ccccc2o1`, the outcome in assay [1], in assay [2] and in assay [3] was inactive.
With `c1ccc(-n2cc(C3CC(c4cc5ccccc5o4)=NO3)c(-c3cc4ccccc4o3)n2)cc1` (stereo unspecified), the outcome in assay [1], in assay [2] and in assay [3] was inactive.
`N#Cc1c(-c2cn(-c3ccccc3)nc2-c2cc3ccccc3o2)cc(-c2cc3ccccc3o2)nc1N`: the outcome in assay [1] was inactive. The outcome in assay [2] and in assay [3] was Active.
Consider `O=C(/C=C/c1cn(-c2ccccc2)nc1-c1cc2ccccc2o1)c1cc2ccccc2o1`, for which, in assay [1], the result was inactive. Moreover, the outcome in assay [2] and in assay [3] was Active.
Regarding `O=C(/C(Br)=C/c1cn(-c2ccccc2)nc1-c1cc2ccccc2o1)c1cc2ccccc2o1`, the outcome in assay [1], in assay [2] and in assay [3] was inactive.
As for `O=C(c1cc2ccccc2o1)C(Br)C(Br)c1cn(-c2ccccc2)nc1-c1cc2ccccc2o1` (stereo unspecified), the result in assay [1], in assay [2] and in assay [3] was inactive.
With `O=C(Nc1ccc([N+](=O)[O-])cc1Cl)c1cc(Cl)ccc1O`, the outcome in assay [1], in assay [2] and in assay [3] was Active.
Turning to `S=C1N=C(c2cn(-c3ccccc3)nc2-c2cc3ccccc3o2)CC(c2cc3ccccc3o2)N1` (stereo unspecified), the outcome in assay [1], in assay [2] and in assay [3] was inactive.
For the molecule `c1ccc(-n2cc(C3CC(c4cc5ccccc5o4)=NN3)c(-c3cc4ccccc4o3)n2)cc1` (stereo unspecified), the outcome in assay [1] was inactive. The outcome in assay [2] and in assay [3] was Active.
With `NC(=S)N1N=C(c2cc3ccccc3o2)CC1c1cn(-c2ccccc2)nc1-c1cc2ccccc2o1` (stereo unspecified), the result in assay [1], in assay [2] and in assay [3] was inactive.
As to `Cc1cn2c(nc1=O)S/C(=C\c1cn(-c3ccccc3)nc1-c1cc3ccccc3o1)C(c1cc3ccccc3o1)=N2`, the outcome in assay [1], in assay [2] and in assay [3] was inactive.
For `C(=C1/Sc2nncn2N=C1c1cc2ccccc2o1)/c1cn(-c2ccccc2)nc1-c1cc2ccccc2o1`, the outcome in assay [1] was inactive. Besides, the result in assay [2] and in assay [3] was Active.
